From ChEMBL document CHEMBL1122299, “Potential cerebral perfusion agents: synthesis and evaluation of a radioiodinated vinylalkylbarbituric acid analogue” (J Med Chem, 1983)

Tests used:
[1] = system: Rattus norvegicus; test: Distribution of radioactivity in blood of rats at 1 day after an intravenous injection; Value expressed as mean % injected dose, Range- 0.03-0.03; type: ADME, organism-based; conditions: in vivo, 24 h
Outline: (§1)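 Female Fischer 344 rats (10–12 wk, 170–200 g; food and water ad libitum) under ether received 7.95 μCi 125I-labeled agent (sp act ~155 mCi/mmol) in pH 7.4 phosphate buffer, filtered, via lateral tail vein. Four rats per time point (2 min–1 day). Killed by cervical fracture under ether; organs excised, saline-rinsed, blotted, weighed, gamma-counted; mean % injected dose/g with range.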

[2] = system: Rattus norvegicus; test: Distribution of radioactivity in blood of rats at 1 hr after an intravenous injection; Value expressed as mean % injected dose, Range-0.9-1.03; type: ADME, organism-based; conditions: in vivo; outline: as §1
[3] = system: Rattus norvegicus; test: Distribution of radioactivity in blood of rats at 2 mins after an intravenous injection; Value expressed as mean % injected dose, Range = 0.88-1.15; type: ADME, organism-based; conditions: in vivo; outline: as §1
[4] = system: Rattus norvegicus; test: Distribution of radioactivity in blood of rats at 2 hr after an intravenous injection; Value expressed as mean % injected dose, Range = 0.71-0.87; type: ADME, organism-based; conditions: in vivo; outline: as §1
[5] = system: Rattus norvegicus; test: Distribution of radioactivity in lung tissue of rats at 30 mins after an intravenous injection; Value expressed as mean % injected dose, Range- 0.65-0.87; type: ADME, organism-based; conditions: in vivo, 0.5 h; outline: as §1
[6] = system: Rattus norvegicus; test: Distribution of radioactivity in lung tissue of rats at 4 hr after an intravenous injection; Value expressed as mean % injected dose, Range- 0.28-0.31; type: ADME, organism-based; conditions: in vivo; outline: as §1
[7] = system: Rattus norvegicus; test: Distribution of radioactivity in lung tissue of rats at 5 mins after an intravenous injection; Value expressed as mean % injected dose, Range- 0.98-1.22; type: ADME, organism-based; conditions: in vivo; outline: as §1
[8] = system: Rattus norvegicus; test: Distribution of radioactivity in thyroid tissue of rats at 1 day after an intravenous injection; Value expressed as mean % injected dose, Range- 406-499; type: ADME, organism-based, Thyroid gland; conditions: in vivo, 24 h; outline: as §1
[9] = system: Rattus norvegicus; test: Distribution of radioactivity in thyroid tissue of rats at 2 mins after an intravenous injection; Value expressed as mean % injected dose, Range- 6.65-8.0.8; type: ADME, organism-based, Thyroid gland; conditions: in vivo; outline: as §1
[10] = system: Rattus norvegicus; test: Distribution of radioactivity in thyroid tissue of rats at 2 hr after an intravenous injection; Value expressed as mean % injected dose, Range- 92-159; type: ADME, organism-based, Thyroid gland; conditions: in vivo; outline: as §1
[11] = system: Rattus norvegicus; test: Distribution of radioactivity in thyroid tissue of rats at 30 mins after an intravenous injection; Value expressed as mean % injected dose, Range- 18.74-30.84; type: ADME, organism-based, Thyroid gland; conditions: in vivo, 0.5 h; outline: as §1
[12] = system: Rattus norvegicus; test: Distribution of radioactivity in thyroid tissue of rats at 4 hr after an intravenous injection; Value expressed as mean % injected dose, Range- 156-207; type: ADME, organism-based, Thyroid gland; conditions: in vivo; outline: as §1
[13] = system: Rattus norvegicus; test: Ratio between the distribution of radioactivity of brain to that of blood tissue of rats at 1 day after an intravenous administration; type: ADME, organism-based; conditions: 24 h
Outline: (§2)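 Same rats (four per time point, 2 min–1 day) after a 7.95 μCi tail-vein dose of 125I-labeled agent in pH 7.4 phosphate buffer. Brain and blood were excised, weighed and gamma-counted as % injected dose/g. The ratio compares brain to blood radioactivity and is reported as a mean.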

[14] = system: Rattus norvegicus; test: Ratio between the distribution of radioactivity of brain to that of blood tissue of rats at 1 hr after an intravenous administration; type: ADME, organism-based; outline: as §2
[15] = system: Rattus norvegicus; test: Ratio between the distribution of radioactivity of brain to that of blood tissue of rats at 2 hr after an intravenous administration; type: ADME, organism-based; outline: as §2
[16] = system: Rattus norvegicus; test: Ratio between the distribution of radioactivity of brain to that of blood tissue of rats at 2 min after an intravenous administration; type: ADME, organism-based; outline: as §2
[17] = system: Rattus norvegicus; test: Ratio between the distribution of radioactivity of brain to that of blood tissue of rats at 30 min after an intravenous administration; type: ADME, organism-based; conditions: 0.5 h; outline: as §2
[18] = system: Rattus norvegicus; test: Ratio between the distribution of radioactivity of brain to that of blood tissue of rats at 4 hr after an intravenous administration; type: ADME, organism-based; outline: as §2
[19] = system: Rattus norvegicus; test: Ratio between the distribution of radioactivity of brain to that of blood tissue of rats at 5 min after an intravenous administration; type: ADME, organism-based; outline: as §2
[20] = system: Rattus norvegicus; test: Distribution of radioactivity in thyroid tissue of rats at 5 mins after an intravenous injection; Value expressed as mean % injected dose, Range- 6.19-7.22; type: ADME, organism-based, Thyroid gland; conditions: in vivo; outline: as §1
[21] = system: Rattus norvegicus; test: Distribution of radioactivity in heart tissue of rats at 4 hr after an intravenous injection; Value expressed as mean % injected dose, Range- 0.16-0.2; type: ADME, organism-based; conditions: in vivo; outline: as §1
[22] = system: Rattus norvegicus; test: Distribution of radioactivity in heart tissue of rats at 5 mins after an intravenous injection; Value expressed as mean % injected dose, Range- 1.13-1.29; type: ADME, organism-based; conditions: in vivo; outline: as §1
[23] = system: Rattus norvegicus; test: Distribution of radioactivity in liver tissue of rats at 1 day after an intravenous injection; Value expressed as mean % injected dose, Range- 0.02-0.02; type: ADME, organism-based; conditions: in vivo, 24 h; outline: as §1
[24] = system: Rattus norvegicus; test: Distribution of radioactivity in liver tissue of rats at 1 hr after an intravenous injection; Value expressed as mean % injected dose, Range- 0.71-0.93; type: ADME, organism-based; conditions: in vivo; outline: as §1
[25] = system: Rattus norvegicus; test: Distribution of radioactivity in liver tissue of rats at 2 mins after an intravenous injection; Value expressed as mean % injected dose, Range- 2.91-3.53; type: ADME, organism-based; conditions: in vivo; outline: as §1
[26] = system: Rattus norvegicus; test: Distribution of radioactivity in liver tissue of rats at 2 hr after an intravenous injection; Value expressed as mean % injected dose, Range- 0.42-0.62; type: ADME, organism-based; conditions: in vivo; outline: as §1
[27] = system: Rattus norvegicus; test: Distribution of radioactivity in liver tissue of rats at 30 mins after an intravenous injection; Value expressed as mean % injected dose, Range- 0.97-1.41; type: ADME, organism-based; conditions: in vivo, 0.5 h; outline: as §1
[28] = system: Rattus norvegicus; test: Distribution of radioactivity in liver tissue of rats at 4 hr after an intravenous injection; Value expressed as mean % injected dose, Range- 0.19-0.23; type: ADME, organism-based; conditions: in vivo; outline: as §1
[29] = system: Rattus norvegicus; test: Distribution of radioactivity in liver tissue of rats at 5 mins after an intravenous injection; Value expressed as mean % injected dose, Range- 2.49-2.82; type: ADME, organism-based; conditions: in vivo; outline: as §1
[30] = system: Rattus norvegicus; test: Distribution of radioactivity in lung tissue of rats at 1 day after an intravenous injection; Value expressed as mean % injected dose, Range- 0.02-0.03; type: ADME, organism-based; conditions: in vivo, 24 h; outline: as §1
[31] = system: Rattus norvegicus; test: Distribution of radioactivity in lung tissue of rats at 2 mins after an intravenous injection; Value expressed as mean % injected dose, Range- 1.17-1.42; type: ADME, organism-based; conditions: in vivo; outline: as §1
[32] = system: Rattus norvegicus; test: Distribution of radioactivity in lung tissue of rats at 2 hr after an intravenous injection; Value expressed as mean % injected dose, Range- 0.47-0.58; type: ADME, organism-based; conditions: in vivo; outline: as §1
[33] = system: Rattus norvegicus; test: Distribution of radioactivity in blood of rats at 30 mins after an intravenous injection; Value expressed as mean % injected dose, Range = 0.68-1.03; type: ADME, organism-based; conditions: in vivo, 0.5 h; outline: as §1
[34] = system: Rattus norvegicus; test: Distribution of radioactivity in blood of rats at 4 hr after an intravenous injection; Value expressed as mean % injected dose, Range- 0.45-0.48; type: ADME, organism-based; conditions: in vivo; outline: as §1
[35] = system: Rattus norvegicus; test: Distribution of radioactivity in blood of rats at 5 mins after an intravenous injection; Value expressed as mean % injected dose, Range-0.81-1; type: ADME, organism-based; conditions: in vivo; outline: as §1
[36] = system: Rattus norvegicus; test: Distribution of radioactivity in brain tissue of rats at 1 day after an intravenous injection; Value expressed as mean % injected dose, Range- 0.007-0.008; type: ADME, organism-based; conditions: in vivo, 24 h; outline: as §1
[37] = system: Rattus norvegicus; test: Distribution of radioactivity in brain tissue of rats at 1 hr after an intravenous injection; Value expressed as mean % injected dose, Range- 0.18-0.22; type: ADME, organism-based; conditions: in vivo; outline: as §1
[38] = system: Rattus norvegicus; test: Distribution of radioactivity in brain tissue of rats at 2 mins after an intravenous injection; Value expressed as mean % injected dose, Range- 0.77-0.97; type: ADME, organism-based; conditions: in vivo; outline: as §1
[39] = system: Rattus norvegicus; test: Distribution of radioactivity in brain tissue of rats at 2 hr after an intravenous injection; Value expressed as mean % injected dose, Range- 0.08-0.13; type: ADME, organism-based; conditions: in vivo; outline: as §1
[40] = system: Rattus norvegicus; test: Distribution of radioactivity in brain tissue of rats at 30 mins after an intravenous injection; Value expressed as mean % injected dose, Range- 0.25-0.37; type: ADME, organism-based; conditions: in vivo, 0.5 h; outline: as §1
[41] = system: Rattus norvegicus; test: Distribution of radioactivity in brain tissue of rats at 4 hr after an intravenous injection; Value expressed as mean % injected dose, Range- 0.03-0.04; type: ADME, organism-based; conditions: in vivo; outline: as §1
[42] = system: Rattus norvegicus; test: Distribution of radioactivity in brain tissue of rats at 5 mins after an intravenous injection; Value expressed as mean % injected dose, Range- 0.74-0.94; type: ADME, organism-based; conditions: in vivo; outline: as §1
[43] = system: Rattus norvegicus; test: Distribution of radioactivity in heart tissue of rats at 1 day after an intravenous injection; Value expressed as mean % injected dose, Range- 0.02-0.02; type: ADME, organism-based; conditions: in vivo, 24 h; outline: as §1
[44] = system: Rattus norvegicus; test: Distribution of radioactivity in heart tissue of rats at 1 hr after an intravenous injection; Value expressed as mean % injected dose, Range- 0.5-0.63; type: ADME, organism-based; conditions: in vivo; outline: as §1
[45] = system: Rattus norvegicus; test: Distribution of radioactivity in heart tissue of rats at 2 mins after an intravenous injection; Value expressed as mean % injected dose, Range- 1.35-1.55; type: ADME, organism-based; conditions: in vivo; outline: as §1
[46] = system: Rattus norvegicus; test: Distribution of radioactivity in heart tissue of rats at 2 hr after an intravenous injection; Value expressed as mean % injected dose, Range- 0.24-0.38; type: ADME, organism-based; conditions: in vivo; outline: as §1
[47] = system: Rattus norvegicus; test: Distribution of radioactivity in heart tissue of rats at 30 mins after an intravenous injection; Value expressed as mean % injected dose, Range- 0.55-0.82; type: ADME, organism-based; conditions: in vivo, 0.5 h; outline: as §1
[48] = system: Rattus norvegicus; test: Distribution of radioactivity in lung tissue of rats at 1 hr after an intravenous injection; Value expressed as mean % injected dose, Range- 0.66-0.77; type: ADME, organism-based; conditions: in vivo; outline: as §1

Compound: CCC1(CCC/C=C/I)C(=O)NC(=O)NC1=O
- Activity [1]: 0.03
- Activity [2]: 0.97
- Activity [3]: 1
- Activity [4]: 0.76
- Activity [5]: 0.79
- Activity [6]: 0.29
- Activity [7]: 1.08
- Activity [8]: 434
- Activity [9]: 7.64
- Activity [10]: 130
- Activity [11]: 26.16
- Activity [12]: 178
- Ratio [13]: 0.26
- Ratio [14]: 0.2
- Ratio [15]: 0.14
- Ratio [16]: 0.83
- Ratio [17]: 0.36
- Ratio [18]: 0.07
- Ratio [19]: 0.91
- Activity [20]: 6.84
- Activity [21]: 0.18
- Activity [22]: 1.23
- Activity [23]: 0.02
- Activity [24]: 0.82
- Activity [25]: 3.19
- Activity [26]: 0.5
- Activity [27]: 1.21
- Activity [28]: 0.21
- Activity [29]: 2.69
- Activity [30]: 0.02
- Activity [31]: 1.31
- Activity [32]: 0.52
- Activity [33]: 0.92
- Activity [34]: 0.46
- Activity [35]: 0.9
- Activity [36]: 0.007
- Activity [37]: 0.19
- Activity [38]: 0.83
- Activity [39]: 0.1
- Activity [40]: 0.33
- Activity [41]: 0.03
- Activity [42]: 0.82
- Activity [43]: 0.02
- Activity [44]: 0.56
- Activity [45]: 1.49
- Activity [46]: 0.33
- Activity [47]: 0.71
- Activity [48]: 0.72
